Published values collected from several papers.

COc1nc(-c2cccc(-c3ccccc3)c2C)ccc1CNCCNC(=O)CCCCCCCCCCC(=O)N1CCN(CCNC(=O)c2cc3c(=O)n4cccc(C)c4nc3n(CCc3cccs3)c2=N)CC1 — Cmax (male Sprague-Dawley rat, plasma; intraperitoneal, 4 mg/kg): 300 ng/mL
CC[C@H](C)[C@H](NC(=O)[C@@H]1CCCN1C(=O)CNC(=O)[C@H](Cc1ccccc1)NC(=O)[C@H](CC(N)=O)NC(=O)[C@H](CC(N)=O)NC(=O)[C@H](CO)NC(=O)[C@H](CO)NC(=O)[C@H](Cc1c[nH]cn1)NC(=O)[C@H](CCCNC(=N)N)NC(=O)[C@H](CC(C)C)NC(=O)[C@H](Cc1ccccc1)NC(=O)[C@H](CCC(=O)O)NC(=O)[C@H](C)NC(=O)[C@H](CC(C)C)NC(=O)[C@H](CCCNC(=N)N)NC(=O)[C@H](CCC(N)=O)NC(=O)[C@@H](NC(=O)[C@H](C)NC(=O)[C@@H]1CSSC[C@H](NC(=O)[C@H](CCCCN)NC(=O)CC[C@H](NC(=O)CCCCCCCCCCCCCCCCCCC(=O)O)C(=O)O)C(=O)N[C@@H](CC(N)=O)C(=O)N[C@@H]([C@@H](C)O)C(=O)N[C@@H](C)C(=O)N[C@@H]([C@@H](C)O)C(=O)N1)[C@@H](C)O)C(=O)N[C@@H](CC(C)C)C(=O)N1CCC[C@H]1C(=O)N1CCC[C@H]1C(=O)N[C@H](C(=O)N[C@@H](CC(N)=O)C(=O)N[C@H](C(=O)NCC(=O)N[C@@H](CO)C(=O)N[C@@H](CC(N)=O)C(=O)N[C@H](C(=O)N1CCC[C@H]1C(N)=O)[C@@H](C)O)C(C)C)[C@@H](C)O — half-life (cynomolgus monkey, plasma; subcutaneous, 20 nmol/kg, single dose): 62 h
CNS(=O)(=O)c1ccc(Nc2ncc3cc(Cl)c(=O)n(C4CCCC4)c3n2)c(C)c1 — bioavailability (rat, plasma; oral, 10 mg/kg): 3%
C[C@H]1Oc2cc(cnc2N)-c2c(nn(C)c2C#N)CN(C)C(=O)c2ccc(F)cc21 — Cmax (male Sprague-Dawley rat, plasma; oral, 50 mg/kg, single dose): 2480 ng/mL
Cc1c(C)c2c(c(C)c1O)CCC(C)(COc1ccc(CC3SC(=O)NC3=O)cc1)O2 (centres unmarked) — viability (THLE-2; cell growth or viability, MTT; 100 µM, 72 h): 9%
NCc1cc2c(cc1F)C(=O)N(C1CCC(=O)NC1=O)C2 (centres unmarked) — half-life (male cynomolgus monkey, plasma; oral, 0.3 mg/kg): 2.2 h
CC(=O)Nc1ccc(O)cc1 — viability (THLE-2; cell growth or viability, MTT; 100 µM, 72 h): 29.1%
C[C@]1(O)CCCN(c2nc(Nc3ccc(S(=O)(=O)N[C@H]4CC[C@H](CN5CCN(c6ccc(C7CCC(=O)NC7=O)c(F)c6)CC5)CC4)cc3F)ncc2C(F)(F)F)C1 (some centres unmarked) — bioavailability (rat, plasma; oral, 10 mg/kg): 24%
